For data set [1], the species on record is Mus musculus. In words: Anticonvulsant activity in mouse assessed as protection against maximal electroshock-induced seizures. Format: functional.
Data set [2] can be described thus: Toxicity in mouse. It is filed as organism-based. The settings on record: in vivo. The method, boiled down: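 Toxicity in mice from the NINCDS screens, expressed as TD50: dose toxic in 50% of screens, in mg/kg.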
The test system of data set [3] is Mus musculus. In words: Anticonvulsant activity in mouse assessed as protection against subcutaneous pentylenetetrazole-induced seizures. It is filed as functional. The settings on record: sc. The method, boiled down: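 Mice screened in the NINCDS program for subcutaneous metrazole (pentylenetetrazole) seizure threshold (scMet) protection; ED50 taken as dose effective in 50% of test animals, in mg/kg.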

This is an account of results in ChEMBL document CHEMBL3227954, “Synthesis of imidazolidinediones and oxazolidinediones from cyclization of propargylureas and propargyl carbamates” (J Med Chem, 1979).

Activity calls are given as the source filed them.

Regarding `CCN(CC)CCN1C(=O)NC(c2ccccc2)(c2ccccc2)C1=O`, the median effective dose (ED50) (usually the dose at which the effect has come halfway, by size or by number of responders) in the data set listed under Mus musculus [1] is 80 mg/kg.

For `CC1(C)NC(=O)N(C23CC4CC(CC(C4)C2)C3)C1=O`, the outcome in the data set filed under Mus musculus [1] was inactive.

For the molecule `CC1(C)OC(=O)N(C(C)(C)C)C1=O`, the result in the data set listed under Mus musculus [1] was inactive.

For the molecule `CC(=O)N1C(=O)N(C(C)(C)C)C(=O)C1(C)C`, in data set [2], the TD50 (in general, the 50% point of the dose-response relation for the toxic effect studied) was ≤ 30 mg/kg.

Regarding `CC1(C)NC(=O)N(C(C)(C)C)C1=O`, in the data set with Mus musculus [3], the ED50 came out at 130 mg/kg. This molecule also registered a TD50 in data set [2] of 343 mg/kg.

Regarding `CCN(CC)CCN1C(=O)NC(C)(C)C1=O`, the outcome in the data set listed under Mus musculus [1] was inactive.

Take `CCN(CC)CCN1C(=O)N(CCN(CC)CC)C(c2ccccc2)(c2ccccc2)C1=O`: in the data set filed under Mus musculus [1], the result was inactive.

As for `CN1C(=O)N(C(C)(C)C)C(=O)C1(C)C`, the result in the data set filed under Mus musculus [1] was inactive.

As to `Cc1ccc(S(=O)(=O)N2C(=O)NC(C)(C)C2=O)cc1`, the outcome in the data set listed under Mus musculus [1] was inactive.
